# 697 NFkB inh – inhibitors of PMA/ionomycin-induced NF-kB reporter, 697 cells, primary screen, B-cell NF-kB inhibitor project, cell-based, luminescence, uHTS. 697 B-cell NF-kB luciferase reporter, 16 h. inhibition, % at 4 µM. 0.33% of 330,000 active; in the data active = inhibition above about 35%
# VIM-2 inhibitor – VIM-2 metallo-beta-lactamase inhibitors, primary screen, biochemical, epi-absorbance readout, Pseudomonas aeruginosa enzyme; purified VIM-2, nitrocefin hydrolysis, epi-absorbance fluorescence; inhibition, % at 5.6 µM; 0.89% of 290,000 active; AID 1527, 2009;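 active = inhibition above the mean of all tested compounds plus 3 SD, cutoff set per screening run, cut at about 7.5% in these data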;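 note: red hydrolysis product quenches plate fluorescence so inhibitors raise well fluorescence; 0% = enzyme with DMSO and 100% = DMSO without enzyme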
# Jurkat NFkB inh – inhibitors of induced NF-kB luciferase reporter, primary screen, TCR NF-kB activation inhibitor project, cell-based, luminescence, uHTS; Jurkat, PMA/ionomycin-induced NF-kB luciferase reporter; inhibition, % at 4 µM; 0.53% of 330,000 active; in the data active = inhibition above about 50%
# Mdm2-MdmX inh – inhibitors of human Mdm2-MdmX association, primary screen, cell-based, luminescence, split luciferase, SaOS-2, uHTS; Protein Mdm4 (Homo sapiens) + E3 ubiquitin-protein ligase Mdm2 (Homo sapiens), …; inhibition, % at 8 µM; SaOS-2 split-luciferase Mdm2/MdmX complementation; 3% of 330,000 active;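 active = inhibition of at least 50% at 8 µM in the primary screen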
# aSyn UTR inh – MLPCN primary screen, SNCA 5' untranslated region. inhibition, % (tested at 7.5 µM). alpha-synuclein 5'UTR reporter, inhibitor activity. 0.82% of 300,000 active; in the data active = inhibition above about 60%;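 note: H4 neuroglioblastoma cells stably carrying SNCA 5'UTR luciferase fusion; 0% = DMSO wells and 100% = positive control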
# IMP-1 inhibitor – IMP-1 metallo-beta-lactamase inhibitors, primary screen, biochemical, epi-absorbance readout, Pseudomonas aeruginosa enzyme; metallo-beta-lactamase IMP-1 (Pseudomonas aeruginosa); purified IMP-1, nitrocefin hydrolysis, epi-absorbance fluorescence; inhibition, % at 5.6 µM; 0.45% of 290,000 active; AID 1556, 2009;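 active = inhibition above the mean plus 3 SD of all compounds in the same screening run, cut at about 4.5% in these data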;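 note: 0% = IMP-1 with DMSO and 100% = DMSO wells lacking enzyme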
#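 System: Purified recombinant IMP-1 metallo-beta-lactamase enzyme | Measured by: Fluorescence quenching readout, ex 480/em 530 nm | Replication: Singlicate | Incubation: 15 min preincubation plus 25 min reaction at 25 °C | Evaluation: Percent inhibition from optical density relative to buffer-blank wells | Benchmarks: DMSO with and without IMP-1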
# Mdm2 MdmX conf – Mdm2-MdmX complex disruptors, retested hits, confirmation, luminescence, single concentration; shares compounds with Mdm2-MdmX inh; Mdm2-MdmX binding, luminescent assay; inhibition, % at 8 µM; 55% of 10,000 active; AID 489028, 2010; in the data active = inhibition above about 40%
# FLuc counter – full-length luciferase signal inhibition, confirmation, counter-screen for Mdm2/MdmX interaction inhibitor project, cell-based, single concentration, SaOS-2; AID 504607, 2011; 77% of 6,200 active; SaOS-2 full-length luciferase counterscreen, luminescence; shares compounds with Mdm2-MdmX inh; inhibition, % at 8 µM;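 active = mean inhibition at 8 µM reaching about 37%, which flags the compound as non-specific, limit read from the data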;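 note: p53-null SaOS-2 cells with luciferase driven by a doxycycline-inducible promoter; compound on cells about two nights before reading with doxycycline added after day one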
# Starred values were filed as active, the others as inactive; . = no result given. In the library only some 4.7% were active in any assay of this set; here they are far more common.
SMILES,697 NFkB inh,VIM-2 inhibitor,Jurkat NFkB inh,Mdm2-MdmX inh,aSyn UTR inh,IMP-1 inhibitor,Mdm2 MdmX conf,FLuc counter
O=C(CCN1C(=O)/C(=C/c2ccccc2Cl)SC1=S)N1CCCC1,-3,5,13,62*,-115,3,24,.
O=C(Nc1ccc(Cl)cn1)c1ccc(-c2cc(Cl)ccc2Cl)o1,-10,-2,-3,74*,-19,-1,4,.
COCCn1c(SCC(=O)Nc2cc(C)on2)nc2cc(Cl)ccc2c1=O,8,.,-11,64*,.,.,6,.
O=C(COc1cccc2cccnc12)Nc1ccccc1N1CCOCC1,10,-2,10,15,-7,-3,.,.
FC(F)(F)c1cccc(Sc2nc(-c3ccccc3)nnc2C(F)(F)F)c1,24,-2,-7,55*,-6,-4,17,.
C/C(=N/NC(=O)c1ccncc1)c1ccc(NC(=O)c2ccc(Cl)cc2Cl)cc1,-29,-1,-73,32,-185,-1,.,.
CCCN1CCN(CCCNC(=O)c2ccc3c(c2)NC(=O)c2ccccc2S3)CC1,-1,0,4,27,29,-2,.,.
Cc1noc2ncnc(Sc3ccccc3Cl)c12,15,-2,6,70*,-11,-3,-4,.
CC(C)Oc1ccc(N2CC(C(=O)Nc3ccc(N4CCOCC4)cc3)CC2=O)cc1 (configuration not stated),17,-2,-2,25,21,-3,.,.
CC(C)CN(C(=O)Cn1nnc(-c2ccc(F)cc2)n1)C1CCS(=O)(=O)C1 (configuration not stated),14,.,22,26,-1,.,.,.
COc1ccc(C2=Nn3c(nnc3-c3ccccc3OC)SC2)cc1OC1CCOC1 (configuration not stated),7,.,-21,71*,.,.,73*,95*
CCOC(=O)C(C)(C)N(Cc1cccc(C)c1)S(=O)(=O)c1cccc([N+](=O)[O-])c1,13,-1,-1,14,-3,0,.,.
COc1ccc(OCc2n(CC(=O)OC3CC(C)CCC3C(C)C)c3ccccc3[n+]2C)cc1 (configuration not stated),-44,-4,13,94*,30,-4,97*,59*
O=[N+]([O-])c1cc(-c2cnc3ccccc3n2)ccc1Oc1ccc(Cl)cc1,-5,-4,-9,7,-65,-3,.,.
COc1ccccc1CNCC(O)Cn1c2ccccc2c2ccccc21 (configuration not stated),0,0,9,90*,16,-3,67*,50*
COc1ccc(C(C[N+](=O)[O-])c2c(-c3ccccc3)cc3ccccn23)cc1 (configuration not stated),-13,2,8,96*,-51,1,16,.
Cc1ccc(C(C)C)c(OCC(=O)Nc2ccc3c(c2)nc(CCN2CCCCC2)n3C)c1,0,-2,9,99*,110*,-4,82*,60*
NC[C@H](Cc1ccccc1)NCCCCC1CCCCC1,-5,.,6,-14,.,.,.,.
COc1cccc(-c2cc(-c3cccnc3)nc(N)c2C#N)c1,-8,-3,-5,59*,8,-4,12,.
COC(=O)c1cn(C(=O)c2ccc(C)cc2C)c2ccccc12,-61,-3,43,61*,-29,-1,53*,56*
COc1ccc(N(CC(=O)N2CCN(c3cccc(C)c3C)CC2)S(=O)(=O)c2c(C)noc2C)cc1,1,-3,-5,37,13,-2,.,.
CC[C@@H]1CC=C[C@H]2[C@H]1C(=O)N(Cc1ccccc1)[C@H]2c1cc(C)ccc1F,-57,.,21,54*,27,.,42*,49*
Cc1ccc(C)c(-c2nnc(NC(=O)Cc3ccc(F)cc3)o2)c1,12,-4,-5,52*,41,-2,22,.
Cc1cccc(NCC(=O)NNC(=S)Nc2ccccc2)c1,7,-2,3,2,.,0,.,.
O=C(C[n+]1cc(-c2ccccc2)n2c1CCCCC2)c1ccc(Cl)cc1,6,-3,12,8,-6,-2,.,.
SMILES,697 NFkB inh,VIM-2 inhibitor,Jurkat NFkB inh,Mdm2-MdmX inh,aSyn UTR inh,IMP-1 inhibitor,Mdm2 MdmX conf,FLuc counter
CN1C(C(=O)Nc2ccc(OC(F)(F)F)cc2)=CC(c2cccs2)=NS1(=O)=O,-6,0,12,58*,25,-2,33,48*
c1ccc(C2(CN3CCNC[C@H]3Cc3cccc4ccccc34)CC2)cc1,13,.,2,53*,-6,.,38,91*
COc1ccccc1NC(=O)Cc1nnc(SCC(=O)NC2=NCCS2)n1C,5,-5,-12,-12,-5,-3,.,.
COc1ccc(Oc2nc(C(F)(F)F)nc3ccccc23)cc1,0,4,-7,13,8,-3,.,.
COc1cccc(-c2c(-c3cc(OC)cc(OC)c3)n(C)c3ccc(-c4cccc5[nH]ccc45)cc23)c1,2,.,-16,-6,.,.,.,.
COC(=O)c1c(C)oc2ccc(N(C(=O)c3ccncc3)S(=O)(=O)c3ccc(C)cc3)cc12,-43,-4,42,56*,110*,-4,52*,86*
COc1ccc(OCCOC(=O)c2ccc(F)c(S(=O)(=O)N3CCOCC3)c2)cc1,11,.,1,-13,.,.,.,.
COc1ccc(C2(c3ccc(OC)cc3)NC(=O)N(CC(=O)NC(C)C)C2=O)cc1,8,-4,13,-2,8,-4,.,.
Cc1oc(-c2ccc(Cl)cc2)nc1CN1CCC(C(=O)NCCCN2CCCC(C)C2)CC1 (configuration not stated),-4,0,43,100*,17,0,96*,21
CCn1c(=O)n(CC)c2cc(N3CCCC3)c(NC(=O)c3c(F)cccc3F)cc21,-5,-1,-2,9,20,0,.,.
O=C(C[C@@H]1C/C=C/CC[C@H](Cc2ccc(F)cc2)C(=O)OC[C@@H](Cc2ccccc2)NC1=O)N[C@H](CO)Cc1ccccc1,4,.,-1,96*,.,.,93*,30
